Source: ChEMBL document CHEMBL4364301 (Eur J Med Chem, 2019)

Assays:
Format in all cases: functional
CWR22R [1] = experiment: Antiproliferative activity against human 22Rv1 cells assessed as T/C value at 1 x 10^-1 uM incubated for 96 hrs by propidium iodide based 2D monolayer assay
Outline: (§1)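 Cells were kept in RPMI 1640 with 25 mM HEPES, 10% FCS and gentamicin at 37 °C under 5% CO2, and plated at 4,000-20,000 cells/well. After 24 h recovery, compound in medium or medium alone (control wells) was added at 10 half-log concentrations from 0.0032 to 100 µM, in triplicate, with at most 0.3% DMSO. After 96 h, wells were PBS-washed, stained with 7 µg/ml PI and 0.1% Triton X-100, and fluorescence read at 530/620 nm. IC50 came from a 4-parameter fit, geometric mean.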

DU-145 [2] = experiment: Antiproliferative activity against human DU145 cells assessed as T/C value at 3.2 x 10^-1 uM incubated for 96 hrs by propidium iodide based 2D monolayer assay
Outline: (§2)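 After 24 h recovery, compound in medium or medium alone (control wells) was added at 10 half-log concentrations from 0.0032 to 100 µM, in triplicate, with at most 0.3% DMSO. After 96 h, wells were PBS-washed, stained with 7 µg/ml PI and 0.1% Triton X-100, and fluorescence read at 530/620 nm. IC50 came from a 4-parameter fit, geometric mean.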

VCaP [3] = experiment: Antiproliferative activity against human VCaP cells assessed as T/C value at 1 uM incubated for 96 hrs by propidium iodide based 2D monolayer assay; outline: as §1
CWR22R [4] = experiment: Antiproliferative activity against human 22Rv1 cells assessed as T/C value at 1 uM incubated for 96 hrs by propidium iodide based 2D monolayer assay; outline: as §1
LNCaP [5] = experiment: Antiproliferative activity against human LNCAP cells assessed as T/C value at 1 x 10^1 uM incubated for 96 hrs by propidium iodide based 2D monolayer assay; outline: as §1
DU-145 [6] = experiment: Antiproliferative activity against human DU145 cells assessed as T/C value at 1 x 10^-1 uM incubated for 96 hrs by propidium iodide based 2D monolayer assay; outline: as §2
CWR22R [7] = experiment: Antiproliferative activity against human 22Rv1 cells assessed as T/C value at 1 x 10^1 uM incubated for 96 hrs by propidium iodide based 2D monolayer assay; outline: as §1
DU-145 [8] = experiment: Antiproliferative activity against human DU145 cells assessed as reduction in cell growth incubated for 96 hrs by propidium iodide based 2D monolayer assay; settings: DU-145, 96 h; outline: as §2
LNCaP [9] = experiment: Antiproliferative activity against human LNCAP cells assessed as T/C value at 3.2 x 10^-3 uM incubated for 96 hrs by propidium iodide based 2D monolayer assay; outline: as §1
VCaP [10] = experiment: Antiproliferative activity against human VCaP cells assessed as T/C value at 1 x 10^2 uM incubated for 96 hrs by propidium iodide based 2D monolayer assay; outline: as §1
DU-145 [11] = experiment: Antiproliferative activity against human DU145 cells assessed as T/C value at 1 x 10^2 uM incubated for 96 hrs by propidium iodide based 2D monolayer assay; outline: as §1
VCaP [12] = experiment: Antiproliferative activity against human VCaP cells assessed as T/C value at 3.2 x 10^1 uM incubated for 96 hrs by propidium iodide based 2D monolayer assay
Outline: (§3)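 VCaP cells in RPMI 1640 with 10% FCS at 37 °C, 5% CO2, seeded 4,000–20,000 cells/well and left 24 h before dosing. Compounds from DMSO stocks were diluted in half-log steps in medium, 10 concentrations 0.0032–100 μM, triplicate wells, max 0.3% DMSO. After 96 h, cells were washed, stained with 7 μg/ml propidium iodide plus 0.1% Triton X-100 for 1–2 h at room temperature, and fluorescence read at ex 530/em 620 nm.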

VCaP [13] = experiment: Antiproliferative activity against human VCaP cells assessed as reduction in cell growth incubated for 96 hrs by propidium iodide based 2D monolayer assay; outline: as §3
CWR22R [14] = experiment: Antiproliferative activity against human 22Rv1 cells assessed as T/C value at 1 x 10^2 uM incubated for 96 hrs by propidium iodide based 2D monolayer assay; outline: as §1
DU-145 [15] = experiment: Antiproliferative activity against human DU145 cells assessed as T/C value at 3.2 x 10^-2 uM incubated for 96 hrs by propidium iodide based 2D monolayer assay; outline: as §2
CWR22R [16] = experiment: Antiproliferative activity against human 22Rv1 cells assessed as reduction in cell growth incubated for 96 hrs by propidium iodide based 2D monolayer assay; settings: 22Rv1, 96 h; outline: as §2
LNCaP [17] = experiment: Antiproliferative activity against human LNCAP cells assessed as T/C value at 1 uM incubated for 96 hrs by propidium iodide based 2D monolayer assay; outline: as §1
LNCaP [18] = experiment: Antiproliferative activity against human LNCAP cells assessed as T/C value at 3.2 uM incubated for 96 hrs by propidium iodide based 2D monolayer assay; outline: as §1
VCaP [19] = experiment: Antiproliferative activity against human VCaP cells assessed as T/C value at 3.2 x 10^-1 uM incubated for 96 hrs by propidium iodide based 2D monolayer assay; outline: as §3
DU-145 [20] = experiment: Antiproliferative activity against human DU145 cells assessed as T/C value at 1 x 10^-2 uM incubated for 96 hrs by propidium iodide based 2D monolayer assay; outline: as §2
VCaP [21] = experiment: Antiproliferative activity against human VCaP cells assessed as T/C value at 3.2 x 10^-3 uM incubated for 96 hrs by propidium iodide based 2D monolayer assay; outline: as §3
DU-145 [22] = experiment: Antiproliferative activity against human DU145 cells assessed as T/C value at 3.2 uM incubated for 96 hrs by propidium iodide based 2D monolayer assay; outline: as §1
CWR22R [23] = experiment: Antiproliferative activity against human 22Rv1 cells assessed as T/C value at 3.2 x 10^-1 uM incubated for 96 hrs by propidium iodide based 2D monolayer assay; outline: as §1
DU-145 [24] = experiment: Antiproliferative activity against human DU145 cells assessed as T/C value at 1 uM incubated for 96 hrs by propidium iodide based 2D monolayer assay; outline: as §2
CWR22R [25] = experiment: Antiproliferative activity against human 22Rv1 cells assessed as T/C value at 3.2 x 10^1 uM incubated for 96 hrs by propidium iodide based 2D monolayer assay; outline: as §1
LNCaP [26] = experiment: Antiproliferative activity against human LNCAP cells assessed as T/C value at 1 x 10^-2 uM incubated for 96 hrs by propidium iodide based 2D monolayer assay; outline: as §1
VCaP [27] = experiment: Antiproliferative activity against human VCaP cells assessed as T/C value at 3.2 uM incubated for 96 hrs by propidium iodide based 2D monolayer assay; outline: as §1
VCaP [28] = experiment: Antiproliferative activity against human VCaP cells assessed as T/C value at 1 x 10^-2 uM incubated for 96 hrs by propidium iodide based 2D monolayer assay; outline: as §1
DU-145 [29] = experiment: Antiproliferative activity against human DU145 cells assessed as T/C value at 3.2 x 10^-3 uM incubated for 96 hrs by propidium iodide based 2D monolayer assay; outline: as §2
LNCaP [30] = experiment: Antiproliferative activity against human LNCAP cells assessed as T/C value at 1 x 10^2 uM incubated for 96 hrs by propidium iodide based 2D monolayer assay; outline: as §1
VCaP [31] = experiment: Antiproliferative activity against human VCaP cells assessed as T/C value at 3.2 x 10^-2 uM incubated for 96 hrs by propidium iodide based 2D monolayer assay; outline: as §3
CWR22R [32] = experiment: Antiproliferative activity against human 22Rv1 cells assessed as T/C value at 3.2 uM incubated for 96 hrs by propidium iodide based 2D monolayer assay; outline: as §1

| SMILES | T/C (CWR22R [1]) | T/C (DU-145 [2]) | T/C (VCaP [3]) | T/C (CWR22R [4]) | T/C (LNCaP [5]) | T/C (DU-145 [6]) | T/C (CWR22R [7]) | IC50 (DU-145 [8]) | IC70 (DU-145 [8]) | T/C (LNCaP [9]) | T/C (VCaP [10]) | T/C (DU-145 [11]) | T/C (VCaP [12]) | IC50 (VCaP [13]) | IC70 (VCaP [13]) | T/C (CWR22R [14]) | T/C (DU-145 [15]) | IC50 (CWR22R [16]) | IC70 (CWR22R [16]) | T/C (LNCaP [17]) | other results |
| --- | --- | --- | --- | --- | --- | --- | --- | --- | --- | --- | --- | --- | --- | --- | --- | --- | --- | --- | --- | --- | --- |
| CC(O)(CSc1cc(C(F)(F)F)cc(C(F)(F)F)c1)C(=O)Nc1cccc(C(F)(F)C(F)(F)F)c1 (racemic) | 106% | 135% | 93% | 107% | 8% | 135% | 9% | 8.9 µM | 9.6 µM | 90% | 11% | 2% | 20% | 8.6 µM | 11.7 µM | 5% | 123% | 4.2 µM | 5.41 µM | 107% | T/C (LNCaP [18]): 72%; T/C (VCaP [19]): 109%; T/C (DU-145 [20]): 121%; T/C (VCaP [21]): 104%; T/C (DU-145 [22]): 133%; T/C (CWR22R [23]): 107%; T/C (DU-145 [24]): 134%; T/C (CWR22R [25]): 7%; T/C (LNCaP [26]): 93%; T/C (VCaP [27]): 102%; T/C (VCaP [28]): 107%; T/C (DU-145 [29]): 117%; T/C (LNCaP [30]): 7%; T/C (VCaP [31]): 98%; T/C (CWR22R [32]): 75% |
| CC(O)(COc1ccc(C(F)(F)C(F)(F)F)cc1)C(=O)Nc1cc(C(F)(F)F)cc(C(F)(F)F)c1 (racemic) | 107% | 123% | 94% | 107% | 9% | 113% | 9% | 6.8 µM | 7.99 µM | 91% | 2% | -1% | 6% | 3 µM | 4.16 µM | 3% | 108% | 2.5 µM | 3.11 µM | 93% | T/C (LNCaP [18]): 25%; T/C (VCaP [19]): 99%; T/C (DU-145 [20]): 108%; T/C (VCaP [21]): 76%; T/C (DU-145 [22]): 108%; T/C (CWR22R [23]): 108%; T/C (DU-145 [24]): 115%; T/C (CWR22R [25]): 5%; T/C (LNCaP [26]): 94%; T/C (VCaP [27]): 45%; T/C (VCaP [28]): 91%; T/C (DU-145 [29]): 101%; T/C (LNCaP [30]): 1%; T/C (VCaP [31]): 90%; T/C (CWR22R [32]): 29% |
| CC(O)(COc1cccc(S(F)(F)(F)(F)F)c1)C(=O)Nc1cc(C(F)(F)F)cc(C(F)(F)F)c1 (racemic) | 99% | 117% | 88% | 94% | 2% | 119% | 12% | 5.7 µM | 6.66 µM | 88% | 6% | 0% | 5% | 2.7 µM | 5.41 µM | 2% | 105% | 2.3 µM | 3.17 µM | 93% | T/C (LNCaP [18]): 18%; T/C (VCaP [19]): 92%; T/C (DU-145 [20]): 101%; T/C (VCaP [21]): 111%; T/C (DU-145 [22]): 105%; T/C (CWR22R [23]): 101%; T/C (DU-145 [24]): 120%; T/C (CWR22R [25]): 2%; T/C (LNCaP [26]): 89%; T/C (VCaP [27]): 34%; T/C (VCaP [28]): 99%; T/C (DU-145 [29]): 104%; T/C (LNCaP [30]): 2%; T/C (VCaP [31]): 90%; T/C (CWR22R [32]): 29% |
